Test results taken from ChEMBL document CHEMBL1240409, “Design, synthesis and evaluation of (E)-alpha-benzylthio chalcones as novel inhibitors of BCR-ABL kinase” (Bioorg Med Chem, 2010).
Calls of active or inactive are those of the source. No cut-off for these calls is given here.

Experiments:
[1] = system: K562; assay: Growth inhibition of human K562 cells expressing p210Bcr/Abl after 96 hrs by trypan blue exclusion assay; format: functional, cell-based; conditions: K562, 96 h
In short: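 K562 cells were kept in RPMI with 10% FBS and penicillin–streptomycin at 37 °C under 5% CO2. Cells were seeded at 1 × 10^5 cells/mL with a range of compound concentrations, using DMSO as the negative control. After 96 h, viability was counted by Trypan blue exclusion and expressed as percent of DMSO control to derive GI50.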

[2] = system: DU-145; assay: Growth inhibition of human DU145 cells after 96 hrs by trypan blue exclusion assay; format: functional; conditions: DU-145, 96 h
[3] = biological target: T1, Bcr/Abl fusion protein (Homo sapiens, UniProt P00519); assay: Inhibition of BCR/ABL p210 autophosphorylation in human K562 cells after 2 hrs by Western blot analysis; format: cell-based
[4] = Aqueous solubility of the compound; format: physicochemical; conditions: buffer
[5] = biological target: Bcr/Abl fusion protein (Homo sapiens) (UniProt P00519+P11274); assay: Inhibition of BCR/ABL p210 autophosphorylation in human K562 cells at 0.2 to 10 uM after 2 hrs by Western blot analysis; format: cell-based
In short: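 Exponentially growing K562 cells were treated for 2 h with rising compound concentrations, diluted from 10 mM DMSO stocks via 1000× DMSO working stocks, or with DMSO vehicle. Lysates were run on 10% SDS–PAGE. Blots were probed sequentially for phospho-BCR-ABL and total BCR-ABL, detected with infrared-dye secondaries, and quantified by densitometry. The phospho signal was normalized to total, with % inhibition relative to vehicle.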

[6] = biological target: T1, Bcr/Abl fusion protein; assay: Inhibition of Bcr-Abl after 20 mins by autoradiography; format: protein assay
In short: (§1)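 Kinase reactions were started by adding 1 µg recombinant substrate with unlabelled and 32P-labelled ATP. They ran 20 min at 30 °C and were stopped with 2× Laemmli buffer, then boiled 2 min and resolved on 12% SDS–PAGE. Substrate phosphorylation bands on autoradiograms were quantified by densitometry and plotted against log drug concentration. IC50 came from sigmoidal variable-slope nonlinear regression.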

[7] = biological target: Tyrosine-protein kinase Lyn (Homo sapiens, UniProt P07948); assay: Inhibition of GST-tagged recombinant LynB after 20 mins by autoradiography; in short: as §1
[8] = biological target: Proto-oncogene tyrosine-protein kinase Src (Homo sapiens, UniProt P12931); assay: Inhibition of GST-tagged recombinant Src after 20 mins by autoradiography; in short: as §1
[9] = biological target: Receptor tyrosine-protein kinase erbB-2 (Homo sapiens, UniProt P04626); assay: Inhibition of ErbB2 by immunoprecipitation assay
[10] = biological target: Epidermal growth factor receptor (Homo sapiens, UniProt P00533); assay: Inhibition of EGFR by immunoprecipitation assay
[11] = biological target: Serine/threonine-protein kinase PLK1 (Homo sapiens, UniProt P53350); assay: Inhibition of GST-tagged recombinant PLK1 after 20 mins by autoradiography; in short: as §1
[12] = biological target: Cyclin-dependent kinase 1 (Homo sapiens, UniProt P06493); assay: Inhibition of GST-tagged recombinant CDK1 after 20 mins by autoradiography; in short: as §1
[13] = Aqueous solubility of the compound

Chain of Bcr/Abl fusion protein (Homo sapiens) (P00519 whole entry, looked up, the tested form may be a part): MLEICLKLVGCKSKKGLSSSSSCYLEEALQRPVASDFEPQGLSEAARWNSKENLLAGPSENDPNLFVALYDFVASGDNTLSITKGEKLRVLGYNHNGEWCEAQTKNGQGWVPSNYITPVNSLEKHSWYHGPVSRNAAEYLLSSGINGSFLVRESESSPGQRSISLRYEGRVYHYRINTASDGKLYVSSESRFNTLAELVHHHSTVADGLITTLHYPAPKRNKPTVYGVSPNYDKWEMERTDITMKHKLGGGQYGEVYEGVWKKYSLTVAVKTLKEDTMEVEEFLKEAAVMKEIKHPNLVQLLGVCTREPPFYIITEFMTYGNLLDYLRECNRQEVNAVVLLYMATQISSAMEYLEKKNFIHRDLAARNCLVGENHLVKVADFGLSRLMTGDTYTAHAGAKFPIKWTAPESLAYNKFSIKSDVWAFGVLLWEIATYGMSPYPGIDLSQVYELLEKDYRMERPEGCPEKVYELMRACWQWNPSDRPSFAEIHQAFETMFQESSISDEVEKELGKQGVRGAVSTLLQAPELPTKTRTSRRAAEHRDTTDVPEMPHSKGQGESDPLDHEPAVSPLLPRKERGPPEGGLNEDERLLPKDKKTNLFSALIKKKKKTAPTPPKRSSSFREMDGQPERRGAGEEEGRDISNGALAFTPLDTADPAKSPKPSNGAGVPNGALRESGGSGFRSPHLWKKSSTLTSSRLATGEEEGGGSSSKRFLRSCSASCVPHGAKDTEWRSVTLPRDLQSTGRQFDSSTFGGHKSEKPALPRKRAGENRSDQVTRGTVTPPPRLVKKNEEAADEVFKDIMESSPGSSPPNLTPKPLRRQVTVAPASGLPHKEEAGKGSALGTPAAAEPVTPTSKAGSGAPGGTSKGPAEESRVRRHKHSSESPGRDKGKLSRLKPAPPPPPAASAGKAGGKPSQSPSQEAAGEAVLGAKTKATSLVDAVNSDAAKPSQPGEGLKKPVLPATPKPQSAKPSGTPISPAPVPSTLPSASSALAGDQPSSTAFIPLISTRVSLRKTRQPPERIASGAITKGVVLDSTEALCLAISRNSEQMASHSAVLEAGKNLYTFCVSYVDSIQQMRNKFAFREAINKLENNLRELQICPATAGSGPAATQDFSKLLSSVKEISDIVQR
Chain of Bcr/Abl fusion protein (Homo sapiens) (P11274 whole entry, looked up, the tested form may be a part): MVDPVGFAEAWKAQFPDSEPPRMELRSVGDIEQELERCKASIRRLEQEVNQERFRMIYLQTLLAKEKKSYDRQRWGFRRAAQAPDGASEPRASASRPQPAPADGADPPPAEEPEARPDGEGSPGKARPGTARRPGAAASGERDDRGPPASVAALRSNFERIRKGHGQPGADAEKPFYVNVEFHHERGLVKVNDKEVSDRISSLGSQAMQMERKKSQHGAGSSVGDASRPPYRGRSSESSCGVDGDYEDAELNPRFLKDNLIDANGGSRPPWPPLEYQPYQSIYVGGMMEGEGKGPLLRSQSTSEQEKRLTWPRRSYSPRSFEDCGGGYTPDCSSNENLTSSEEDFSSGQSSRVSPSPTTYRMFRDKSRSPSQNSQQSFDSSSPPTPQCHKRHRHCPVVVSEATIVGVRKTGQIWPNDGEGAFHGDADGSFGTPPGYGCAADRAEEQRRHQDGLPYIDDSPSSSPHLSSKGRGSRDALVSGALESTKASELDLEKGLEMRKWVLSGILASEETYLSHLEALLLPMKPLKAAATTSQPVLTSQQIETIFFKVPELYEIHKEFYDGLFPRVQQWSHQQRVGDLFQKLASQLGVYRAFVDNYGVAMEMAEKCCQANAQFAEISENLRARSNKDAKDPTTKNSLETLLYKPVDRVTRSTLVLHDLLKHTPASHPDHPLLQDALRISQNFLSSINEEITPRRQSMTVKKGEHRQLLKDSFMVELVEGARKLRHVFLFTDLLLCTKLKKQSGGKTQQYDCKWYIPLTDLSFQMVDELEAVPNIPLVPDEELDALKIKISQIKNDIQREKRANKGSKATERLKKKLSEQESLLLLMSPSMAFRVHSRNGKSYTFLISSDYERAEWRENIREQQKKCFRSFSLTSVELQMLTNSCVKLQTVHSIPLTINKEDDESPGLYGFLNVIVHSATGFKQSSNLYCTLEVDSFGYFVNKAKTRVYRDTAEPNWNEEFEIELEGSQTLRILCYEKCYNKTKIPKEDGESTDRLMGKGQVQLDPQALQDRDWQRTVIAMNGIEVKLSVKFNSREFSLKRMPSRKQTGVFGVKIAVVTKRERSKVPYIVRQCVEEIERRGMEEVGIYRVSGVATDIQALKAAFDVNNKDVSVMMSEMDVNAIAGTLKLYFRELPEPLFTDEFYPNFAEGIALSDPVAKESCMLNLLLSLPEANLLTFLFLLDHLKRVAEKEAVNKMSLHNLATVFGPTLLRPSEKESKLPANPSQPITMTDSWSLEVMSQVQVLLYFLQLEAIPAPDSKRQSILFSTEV
T1 sequence (P00519 whole entry, the tested form may be a part): as the sequence (P00519 whole entry, looked up, the tested form may be a part) above
T1 sequence (P11274 whole entry, further chain, the tested form may be a part): as the sequence (P11274 whole entry, looked up, the tested form may be a part) above
Chain of Cyclin-dependent kinase 1 (P06493 whole entry): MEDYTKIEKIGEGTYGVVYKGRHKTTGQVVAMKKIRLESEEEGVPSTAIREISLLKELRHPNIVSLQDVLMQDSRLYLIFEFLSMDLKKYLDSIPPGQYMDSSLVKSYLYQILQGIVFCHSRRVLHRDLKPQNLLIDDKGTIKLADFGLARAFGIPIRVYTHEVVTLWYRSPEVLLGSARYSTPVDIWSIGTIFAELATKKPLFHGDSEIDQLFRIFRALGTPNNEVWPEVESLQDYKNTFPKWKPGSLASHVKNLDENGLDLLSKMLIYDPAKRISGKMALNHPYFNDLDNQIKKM
Chain of Serine/threonine-protein kinase PLK1 (P53350 whole entry): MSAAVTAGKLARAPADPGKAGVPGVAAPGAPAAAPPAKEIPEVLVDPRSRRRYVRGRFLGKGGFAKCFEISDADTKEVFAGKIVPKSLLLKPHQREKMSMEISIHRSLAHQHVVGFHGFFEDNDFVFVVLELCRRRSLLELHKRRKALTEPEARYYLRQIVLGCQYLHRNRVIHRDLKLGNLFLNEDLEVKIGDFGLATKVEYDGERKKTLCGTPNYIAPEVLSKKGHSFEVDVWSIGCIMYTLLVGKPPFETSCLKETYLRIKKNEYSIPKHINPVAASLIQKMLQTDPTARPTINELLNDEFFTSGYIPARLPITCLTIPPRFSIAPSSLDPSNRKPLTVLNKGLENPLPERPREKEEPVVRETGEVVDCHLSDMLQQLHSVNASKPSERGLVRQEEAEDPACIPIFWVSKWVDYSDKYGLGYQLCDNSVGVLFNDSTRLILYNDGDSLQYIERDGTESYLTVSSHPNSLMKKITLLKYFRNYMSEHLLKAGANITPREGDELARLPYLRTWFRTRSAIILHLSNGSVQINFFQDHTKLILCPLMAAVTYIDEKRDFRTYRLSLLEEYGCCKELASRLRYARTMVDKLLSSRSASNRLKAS
Chain of Proto-oncogene tyrosine-protein kinase Src (P12931 2-536 limits assumed): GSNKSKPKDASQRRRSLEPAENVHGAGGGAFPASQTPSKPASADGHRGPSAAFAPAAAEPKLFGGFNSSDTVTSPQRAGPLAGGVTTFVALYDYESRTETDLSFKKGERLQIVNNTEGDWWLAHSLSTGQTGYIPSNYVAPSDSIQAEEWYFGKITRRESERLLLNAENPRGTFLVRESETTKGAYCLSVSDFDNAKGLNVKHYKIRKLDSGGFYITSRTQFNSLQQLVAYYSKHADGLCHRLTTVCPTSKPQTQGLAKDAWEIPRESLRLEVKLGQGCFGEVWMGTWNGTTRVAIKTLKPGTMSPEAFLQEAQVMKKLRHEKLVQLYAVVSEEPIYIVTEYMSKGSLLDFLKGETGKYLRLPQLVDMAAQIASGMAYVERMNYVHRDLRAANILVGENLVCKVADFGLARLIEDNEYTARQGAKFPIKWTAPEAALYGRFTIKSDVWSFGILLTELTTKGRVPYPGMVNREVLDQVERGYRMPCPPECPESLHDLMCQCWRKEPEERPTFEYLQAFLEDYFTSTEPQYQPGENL
Chain of Tyrosine-protein kinase Lyn (P07948 whole entry): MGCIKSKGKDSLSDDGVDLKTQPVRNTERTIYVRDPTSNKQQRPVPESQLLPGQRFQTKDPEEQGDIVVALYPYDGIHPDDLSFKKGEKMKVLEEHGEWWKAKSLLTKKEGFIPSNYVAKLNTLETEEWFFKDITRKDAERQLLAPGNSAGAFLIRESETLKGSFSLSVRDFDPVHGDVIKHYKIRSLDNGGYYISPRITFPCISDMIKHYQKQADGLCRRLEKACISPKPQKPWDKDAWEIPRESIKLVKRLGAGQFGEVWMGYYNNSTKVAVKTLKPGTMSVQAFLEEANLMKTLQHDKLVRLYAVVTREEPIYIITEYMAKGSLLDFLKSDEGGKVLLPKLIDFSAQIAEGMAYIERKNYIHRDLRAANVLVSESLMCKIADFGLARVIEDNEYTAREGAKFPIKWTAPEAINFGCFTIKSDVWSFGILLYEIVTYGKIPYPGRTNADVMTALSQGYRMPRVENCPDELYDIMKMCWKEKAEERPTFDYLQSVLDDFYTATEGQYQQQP

Row | Compound | GI50 [1] [µM] | IC50 [1] [µM] | GI50 [2] [µM] | IC50 [3] [µM] | solubility [4] [µg/mL] | inhibition [5] | IC50 [6] [µM] | IC50 [7] [µM] | IC50 [8] [µM] | IC50 [9] [µM] | IC50 [10] [µM] | IC50 [11] [µM] | IC50 [12] [µM] | solubility [13] [µg/mL]
1 | O=C(O)c1ccc(C(=O)/C(=C\c2ccc(Br)c([N+](=O)[O-])c2)SCc2ccc(Cl)cc2Cl)cc1 | < 1 | 0.6 | 1 | 2.5 | < 1000 |  |  |  |  |  |  |  |  | 
2 | CN1CCN(CCNC(=O)c2ccc(C(=O)/C(=C\c3ccc(F)c([N+](=O)[O-])c3)SCc3ccc(Br)cc3)cc2)CC1 | 1 | 2.5 | 1 | 2.5 | > 10000 | Active |  |  |  |  |  |  |  | > 10000
3 | O=C(O)c1ccc(C(=O)/C(=C\c2ccc(F)c([N+](=O)[O-])c2)SCc2ccc(Cl)cc2Cl)cc1 | < 1 | 0.4 | 1 | 2.5 | < 1000 |  |  |  |  |  |  |  |  | 
4 | O=C(O)c1ccc(C(=O)/C(=C\c2ccc(F)c([N+](=O)[O-])c2)SCc2ccccc2Cl)cc1 | 1 | 0.5 | 1 | 10 | < 1000 |  |  |  |  |  |  |  |  | 
5 | O=C(O)c1ccc(C(=O)/C(=C\c2ccc(Cl)c([N+](=O)[O-])c2)S(=O)(=O)Cc2ccc(Br)cc2)cc1 | 25 | 25 | 25 | > 20 | < 1000 |  |  |  |  |  |  |  |  | 
6 | O=C(O)c1ccc(C(=O)/C(=C\c2ccc(Cl)c([N+](=O)[O-])c2)SCc2ccc(Cl)cc2Cl)cc1 | < 1 | 0.6 | 1 | 2.5 | < 1000 |  |  |  |  |  |  |  |  | 
7 | O=C(/C(=C\c1ccc(F)c([N+](=O)[O-])c1)SCc1ccc(F)cc1)c1ccc(C(=O)N2CCN(CCO)CC2)cc1 |  | 0.5 |  | 0.5 | > 10000 | Active |  |  |  |  |  |  |  | > 10000
8 | CCN(CC)CCNC(=O)c1ccc(C(=O)/C(=C\c2ccc(F)c([N+](=O)[O-])c2)SCc2ccc(Br)cc2)cc1 |  | 0.5 |  | 0.5 | > 10000 |  |  |  |  |  |  |  |  | > 10000
9 | O=C(/C(=C\c1ccc(F)c([N+](=O)[O-])c1)SCc1ccc(Br)cc1)c1ccc(C(=O)N2CCN(CCO)CC2)cc1 | < 0.25 | 0.5 | 0.75 | 0.5 | > 10000 | Active |  |  |  |  |  |  |  | > 10000
10 | O=C(/C(=C\c1ccc(F)c([N+](=O)[O-])c1)SCc1ccc(F)cc1)c1ccc(F)cc1 | < 1 | 0.6 | 1 | 2.5 | < 1000 |  |  |  |  |  |  |  |  | 
11 | O=C(O)c1ccc(C(=O)/C(=C\c2ccc(Cl)c([N+](=O)[O-])c2)SCc2ccccc2F)cc1 | < 1 | 0.8 | 1 | 10 | < 1000 |  |  |  |  |  |  |  |  | 
12 | O=C(O)c1ccc(C(=O)/C(=C\c2ccc(F)c([N+](=O)[O-])c2)Sc2ccc(Br)cc2)cc1 |  | 1.5 |  | 20 | < 1000 |  |  |  |  |  |  |  |  | 
13 | O=C(O)c1ccc(C(=O)/C(=C\c2ccc(F)c([N+](=O)[O-])c2)SCc2ccccc2)cc1 |  | 0.3 |  | 2.5 | < 1000 |  |  |  |  |  |  |  |  | 

Next, values leading:

Row | GI50 [1] [µM] | IC50 [1] [µM] | GI50 [2] [µM] | IC50 [3] [µM] | solubility [4] [µg/mL] | inhibition [5] | IC50 [6] [µM] | IC50 [7] [µM] | IC50 [8] [µM] | IC50 [9] [µM] | IC50 [10] [µM] | IC50 [11] [µM] | IC50 [12] [µM] | solubility [13] [µg/mL] | Compound
14 | < 1 | 0.4 | 1 | 0.2 | < 1000 | Active |  |  |  |  |  |  |  |  | O=C(O)c1ccc(C(=O)/C(=C\c2ccc(F)c([N+](=O)[O-])c2)SCc2ccc(C(F)(F)F)cc2)cc1
15 | < 1 | 0.3 | 1 | 2.5 | < 1000 |  |  |  |  |  |  |  |  |  | Cc1ccc(CS/C(=C/c2ccc(F)c([N+](=O)[O-])c2)C(=O)c2ccc(C(=O)O)cc2)cc1
16 | < 1 | 0.5 | 1 | 2.5 | < 1000 |  |  |  |  |  |  |  |  |  | O=C(O)c1ccc(C(=O)/C(=C\c2ccc(Cl)c([N+](=O)[O-])c2)SCc2ccc(F)cc2)cc1
17 | 50 | 75 | 50 | > 20 | < 1000 |  |  |  |  |  |  |  |  |  | O=C(O)c1ccc(C(=O)/C(=C\c2ccc(O)c([N+](=O)[O-])c2)SCc2ccc(Br)cc2)cc1
18 | < 1 | 0.9 | 1 | 10 | < 1000 |  |  |  |  |  |  |  |  |  | O=C(O)c1ccc(C(=O)/C(=C\c2ccc(Br)c([N+](=O)[O-])c2)SCc2ccc(Br)cc2)cc1
19 | < 1 | 0.3 | 1 | 0.5 | < 1000 | Active | 0.75 | 17 | 13.2 | > 10 | > 20 | > 50 | > 50 |  | O=C(O)c1ccc(C(=O)/C(=C\c2ccc(F)c([N+](=O)[O-])c2)SCc2ccc(Br)cc2)cc1
20 | 10 | 0.5 | 50 | 2.5 | < 1000 |  |  |  |  |  |  |  |  |  | O=C(O)c1ccc(C(=O)/C(=C\c2ccc(F)c([N+](=O)[O-])c2)SCc2ccc(Cl)cc2)cc1
21 | < 1 | 0.4 | 1 | 15 | < 1000 |  |  |  |  |  |  |  |  |  | O=C(O)c1ccc(C(=O)/C(=C\c2ccc(Br)c([N+](=O)[O-])c2)SCc2ccc(F)cc2)cc1
22 | < 1 | 0.6 | < 1 | 2.5 | < 1000 |  |  |  |  |  |  |  |  |  | O=C(O)c1ccc(C(=O)/C(=C\c2ccc(Br)c([N+](=O)[O-])c2)SCc2ccc(Cl)cc2)cc1
23 | 25 | 35 | 25 | > 20 | < 1000 |  |  |  |  |  |  |  |  |  | O=C(O)c1ccc(C(=O)/C(=C\c2ccc(O)c(Br)c2)SCc2ccc(Br)cc2)cc1
24 | 1 | 20 | 1 | > 20 | < 1000 |  |  |  |  |  |  |  |  |  | COc1cc(/C=C(/SCc2ccc(Br)cc2)C(=O)c2ccc(C(=O)O)cc2)ccc1F
25 |  | 0.3 |  | 0.75 | < 1000 | Active |  |  |  |  |  |  |  |  | COC(=O)c1ccc(C(=O)/C(=C\c2ccc(F)c([N+](=O)[O-])c2)SCc2ccc(Br)cc2)cc1
26 | < 1 | 0.5 | 1 | 10 | < 1000 |  |  |  |  |  |  |  |  |  | O=C(O)c1ccc(C(=O)/C(=C\c2ccc(Cl)c([N+](=O)[O-])c2)SCc2ccc(Cl)cc2)cc1
27 | 1 | 0.7 | 0.5 | 10 | < 1000 |  |  |  |  |  |  |  |  |  | O=C(O)c1ccc(C(=O)/C(=C\c2ccc(Cl)c([N+](=O)[O-])c2)SCc2ccc(Br)cc2)cc1
28 | < 1 | 0.4 | 1 | 2.5 | < 1000 |  |  |  |  |  |  |  |  |  | O=C(O)c1ccc(C(=O)/C(=C\c2ccc(F)c([N+](=O)[O-])c2)SCc2ccc(F)cc2)cc1
